In brackets after ≈: the same amount, converted by molar mass. Activity calls are given as the source filed them. The calls are words filed in the database; no cut-off is given here.
What was measured:
[1] = test system: Mycobacterium tuberculosis H37Rv; test: Inhibition of MmpL3 in clinical isolates of drug sensitive Mycobacterium tuberculosis H37Rv after 7 to 14 days by alamar blue assay
[2] = Oral bioavailability in BALB/c mouse at 100 mg/kg administered as single dose for 30 to 120 mins followed by Mycobacterium tuberculosis H37Rv addition to compound treated serum incubated for 7 days by alamar blue reagent based serum inhibition titration assay; type: ADME, organism-based; conditions: in vivo
Outline: (§1)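 Six-week-old female BALB/c mice (20 g) given one oral dose as suspension in 0.5% CMC in water; isoniazid 10 mg/kg as positive control, vehicle as negative. Serum collected at 30, 60 and 120 min, pooled from three mice per time point, 2-fold serially diluted. 10^4 CFU H37Rv added per well, 7 days at 37 °C. alamarBlue added for 16−18 h, fluorescence read at Ex544/Em590 and plotted against serum titration.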

[3] = test system: Mycobacterium tuberculosis; test: Antimycobacterial activity against Mycobacterium tuberculosis H37Rv grown on serum of 100 mg/kg, po treated BALB/c mouse for 30 to 120 mins assessed as reduction in bacterial growth followed by bacterial addition incubated for 7 days by alamar blue reagent based serum inhibition titration assay; type: functional, organism-based; outline: as §1
[4] = biological target: T1, Aryl hydrocarbon receptor (Homo sapiens, UniProt P35869); test: Transactivation of AhR (unknown origin) assessed as upregulation of CYP1A2; type: ADME
T1 sequence (P35869 whole entry): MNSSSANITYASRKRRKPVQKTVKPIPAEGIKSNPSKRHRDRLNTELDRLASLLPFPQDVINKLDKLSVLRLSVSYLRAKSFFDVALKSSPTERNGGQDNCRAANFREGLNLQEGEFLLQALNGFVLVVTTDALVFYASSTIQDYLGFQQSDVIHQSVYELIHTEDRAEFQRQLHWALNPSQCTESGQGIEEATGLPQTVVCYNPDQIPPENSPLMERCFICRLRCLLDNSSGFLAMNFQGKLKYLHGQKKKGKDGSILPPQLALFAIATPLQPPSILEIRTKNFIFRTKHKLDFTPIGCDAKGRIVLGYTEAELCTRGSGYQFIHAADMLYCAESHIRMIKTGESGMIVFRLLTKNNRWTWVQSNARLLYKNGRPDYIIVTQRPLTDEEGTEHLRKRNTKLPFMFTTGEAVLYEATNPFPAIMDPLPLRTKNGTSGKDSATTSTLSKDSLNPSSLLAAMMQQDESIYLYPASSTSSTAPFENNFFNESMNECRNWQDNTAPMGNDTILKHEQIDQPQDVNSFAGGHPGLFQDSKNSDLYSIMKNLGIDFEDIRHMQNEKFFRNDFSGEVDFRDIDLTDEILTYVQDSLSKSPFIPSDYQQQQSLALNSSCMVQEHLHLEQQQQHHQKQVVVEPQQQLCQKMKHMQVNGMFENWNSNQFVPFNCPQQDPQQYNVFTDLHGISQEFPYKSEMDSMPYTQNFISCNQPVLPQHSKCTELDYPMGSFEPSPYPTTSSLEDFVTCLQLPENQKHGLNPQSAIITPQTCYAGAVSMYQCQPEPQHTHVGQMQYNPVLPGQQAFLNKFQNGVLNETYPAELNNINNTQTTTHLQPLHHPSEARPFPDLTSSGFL
Outline: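 Nuclear receptor reporter-gene induction assay, with reporters coupled to PXR, CAR or AhR. Compound was tested at 0.1–1, 3 and 8 μg/mL. Positive controls were rifampin for PXR, CITCO for CAR and 3-methylcholanthrene for AhR.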

Row | SMILES | MIC90 [1] | further results
1 | C[C@@H]1[C@@H](NC(=O)c2cc3c(Cl)cc(Cl)cc3[nH]2)C[C@H]2C[C@@H]1C2(C)C | 0.086 µM (≈ 0.0314 µg/mL) | –
2 | O=C(N[C@@H]1C[C@H]2CC[C@@H]1C2)c1cc2c(Cl)cc(Cl)cc2[nH]1 (relative stereo) | 0.39 µM (≈ 0.126 µg/mL) | –
3 | O=C(NC1CCC2(CCCCC2)CC1)c1cc2c(Cl)cc(Cl)cc2[nH]1 | 0.005 µM (≈ 0.0019 µg/mL) | Drug uptake [2]: Not Active; Activity [3]: inactive
4 | O=C(NC1Cc2ccccc2C1)c1cc2c(Cl)cc(Cl)cc2[nH]1 | 0.72 µM (≈ 0.249 µg/mL) | –
5 | O=C(NC1CCCCCCC1)c1cc2ccc(Br)cc2[nH]1 | 0.09 µM (≈ 0.0314 µg/mL) | –
6 | CN1C2CCCC1CC(NC(=O)c1cc3c(Cl)cc(Cl)cc3[nH]1)C2 (stereo not given) | 10.9 µM (≈ 3.99 µg/mL) | –
7 | Nc1cccc2[nH]c(C(=O)NC3CCCCCCC3)cc12 | 20 µM (≈ 5.71 µg/mL) | –
8 | C[C@@H]1[C@H]2C[C@@H](C[C@H]1NC(=O)c1cc3ccc(Br)cc3[nH]1)C2(C)C | 0.01 µM (≈ 0.00375 µg/mL) | –
9 | Cc1ccc2[nH]c(C(=O)NC3CCCCCCC3)cc2c1 | 0.88 µM (≈ 0.25 µg/mL) | –
10 | CC(C)=CCC/C(C)=C/CNC(=O)c1cc2c(F)cc(F)cc2[nH]1 | > 192 µM | –
11 | CCCCCCCNC(=O)c1cc2c(Cl)cc(Cl)cc2[nH]1 | > 300 µM | –
12 | O=C(Nc1nc2ccc(OC(F)(F)F)cc2s1)C1CCCCCC1 | > 300 µM | –
13 | O=C(NC1CCC2(CCCCC2)CC1)c1cc2c(F)cc(F)cc2[nH]1 | 0.003 µM (≈ 0.00104 µg/mL) | Drug uptake [2]: Not Active; Activity [3]: inactive
14 | CC1(C)[C@H]2CC[C@@]1(C)[C@H](NC(=O)c1cc3c(Cl)cc(Cl)cc3[nH]1)C2 | 0.043 µM (≈ 0.0157 µg/mL) | –
15 | Cc1ccc2cc3c(ccc4ccccc43)c3c2c1CC3 [3-METHYLCHOLANTHRENE] | – | Activity [4]: Active
16 | Cc1ccc2cc(C(=O)NC3CCCCCCC3)[nH]c2c1 | 0.11 µM (≈ 0.0313 µg/mL) | –
17 | COc1cc(OC)c2cc(C(=O)NC3CCCCCCC3)[nH]c2c1 | 0.19 µM (≈ 0.0628 µg/mL) | –
18 | O=C(NC1Cc2ccccc2C1)c1cc2c(F)cc(F)cc2[nH]1 | 102 µM (≈ 31.9 µg/mL) | –
19 | Cc1cccc2cc(C(=O)NC3CCCCCCC3)[nH]c12 | 3.5 µM (≈ 0.995 µg/mL) | –
20 | Cc1cccc2[nH]c(C(=O)NC3CCCCCC3)cc12 | 0.93 µM (≈ 0.251 µg/mL) | –
21 | Cc1cc(C)c2cc(CNC(=O)C3CCCCCC3)[nH]c2c1 | 54 µM (≈ 16.1 µg/mL) | –
